In ChEMBL document CHEMBL1153409, “The identification of novel PLC-gamma inhibitors using virtual high throughput screening” (Bioorg Med Chem, 2009):
Active and inactive are the calls of the source. The calls are words filed in the database; no cut-off is given here.

Columns and labels:
[1] = target: T1, 1-phosphatidylinositol 4,5-bisphosphate phosphodiesterase gamma-2 (Homo sapiens) (UniProt P16885); experiment: Inhibition of recombinant phospholipase C gamma2 expressed in baculovirus infected Sf9 cells at 50 uM using [3H]PIP2 by flashplate biochemical assay
T1 sequence (whole entry): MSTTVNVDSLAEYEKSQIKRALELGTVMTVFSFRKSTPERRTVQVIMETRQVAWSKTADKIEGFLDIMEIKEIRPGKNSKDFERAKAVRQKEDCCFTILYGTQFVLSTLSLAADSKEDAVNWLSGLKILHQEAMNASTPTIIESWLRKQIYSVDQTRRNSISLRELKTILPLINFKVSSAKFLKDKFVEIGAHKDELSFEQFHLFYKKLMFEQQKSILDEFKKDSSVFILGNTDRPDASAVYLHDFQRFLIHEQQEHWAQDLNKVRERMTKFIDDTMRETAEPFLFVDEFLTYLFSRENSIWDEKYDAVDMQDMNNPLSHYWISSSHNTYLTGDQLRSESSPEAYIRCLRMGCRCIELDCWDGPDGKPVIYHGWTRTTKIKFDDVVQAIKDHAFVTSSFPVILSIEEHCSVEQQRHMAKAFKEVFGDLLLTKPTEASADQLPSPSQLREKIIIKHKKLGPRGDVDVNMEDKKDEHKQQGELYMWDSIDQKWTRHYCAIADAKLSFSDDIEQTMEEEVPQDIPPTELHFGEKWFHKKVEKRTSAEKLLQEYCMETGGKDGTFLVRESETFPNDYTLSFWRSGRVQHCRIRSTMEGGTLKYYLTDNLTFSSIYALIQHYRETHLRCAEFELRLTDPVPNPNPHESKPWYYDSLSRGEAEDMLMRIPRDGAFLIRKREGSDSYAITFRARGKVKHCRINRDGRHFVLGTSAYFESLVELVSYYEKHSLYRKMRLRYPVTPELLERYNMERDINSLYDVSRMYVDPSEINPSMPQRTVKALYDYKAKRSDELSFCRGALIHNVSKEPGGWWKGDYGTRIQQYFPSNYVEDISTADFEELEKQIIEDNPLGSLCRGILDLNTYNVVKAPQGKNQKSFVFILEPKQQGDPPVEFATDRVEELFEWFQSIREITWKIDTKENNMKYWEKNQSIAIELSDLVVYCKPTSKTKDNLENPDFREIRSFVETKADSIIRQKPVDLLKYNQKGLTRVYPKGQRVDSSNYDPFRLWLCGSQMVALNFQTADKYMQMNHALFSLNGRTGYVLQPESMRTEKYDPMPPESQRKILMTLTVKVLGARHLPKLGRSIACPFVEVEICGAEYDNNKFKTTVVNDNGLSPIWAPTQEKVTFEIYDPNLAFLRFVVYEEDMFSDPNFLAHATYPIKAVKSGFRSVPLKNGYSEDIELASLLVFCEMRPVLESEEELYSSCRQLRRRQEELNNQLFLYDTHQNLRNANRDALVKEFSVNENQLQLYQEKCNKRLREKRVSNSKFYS
How it was run: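 3H-PIP2 Flashplate assay with His-tagged full-length PLC-γ2 from infected Sf-9 cells. Substrate-coated wells (0.1 µCi/well) incubated with enzyme and compound in Tris/NaCl/CaCl2/EGTA/spermine/deoxycholate buffer, pH 7.4, 5% DMSO, room temperature, typically 30 min. Percent inhibition at 50 µM from two measurements, based on CPM versus control wells.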

[2] = target: T1, 1-phosphatidylinositol 4,5-bisphosphate phosphodiesterase gamma-2 (Homo sapiens); experiment: Inhibition of phospholipase C gamma2 in human A431 cells assessed as reduction of calcium release after 45 mins by FLIPR assay; type: cell-based; conditions: A-431
How it was run: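 A431 squamous carcinoma cells seeded at 4 × 10^5 per well and kept overnight at 37 °C, 5% CO2. Medium replaced with doubling dilutions of compound in HBSS starting at 100 µM. Calcium 3 dye added with probenecid (2.5 mM final), 45 min at 37 °C, then calcium release read by FLIPR at 37 °C.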

[3] = target: T1, 1-phosphatidylinositol 4,5-bisphosphate phosphodiesterase gamma-2 (Homo sapiens); experiment: Inhibition of phospholipase C gamma2 in human A431 cells assessed as reduction of calcium release at 25 uM after 45 mins by FLIPR assay; type: cell-based; conditions: A-431
How it was run: (§1)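 A431 cells seeded overnight at 4 × 10^5 per well, then given compound in HBSS. Calcium 3 dye with 2.5 mM probenecid, 45 min at 37 °C, FLIPR read at 37 °C. Scoring was semi-quantitative: any decrease in calcium release at 50 µM scored +, at 25 µM ++.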

[4] = target: T1, 1-phosphatidylinositol 4,5-bisphosphate phosphodiesterase gamma-2 (Homo sapiens); experiment: Inhibition of phospholipase C gamma2 in human A431 cells assessed as reduction of calcium release at 50 uM after 45 mins by FLIPR assay; type: cell-based; conditions: A-431; how it was run: as §1
[5] = target: T2, 1-phosphatidylinositol 4,5-bisphosphate phosphodiesterase gamma-2 (Homo sapiens, UniProt P16885); experiment: Inhibition of recombinant phospholipase C gamma2 expressed in baculovirus infected Sf9 cells using [3H]PIP2 by flashplate biochemical assay
T2 sequence (P16885 whole entry): T1 sequence (whole entry)
How it was run: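 Full-length His-tagged PLC-γ2 from baculovirus-infected Sf-9 cells, purified by Talon IMAC. Plates coated 24 h at room temperature with 3H-PIP2 (0.1 µCi/well); enzyme plus inhibitor in 50 mM Tris-HCl, 200 mM NaCl, 100 µM CaCl2, 100 µM EGTA, 100 µM spermine, 0.5 mM deoxycholate, pH 7.4, 5% v/v DMSO final. Scintillation signal loss read at room temperature, typically 30 min; CPM compared with control wells.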

Compound | inhibition [1] [%] | GC50 [2] | Calcium release inhibition activity at 25 uM [3] | Decrease in calcium release (active/inactive call) [4] | IC50 [5] [µM]
O=c1/c(=C/c2ccccc2[N+](=O)[O-])sc2nc(-c3ccc(F)cc3)nn12 | 100 | 15 µM | – | – | –
O=C1C2Nc3ccc(Br)cc3C2N=CN1CCc1ccccc1 (centres undefined) | 100 | inactive | – | – | –
O=S(=O)(Oc1ccc(-c2cnc3ccccc3n2)cc1)c1ccccc1 | 100 | – | Active | – | –
O=C1NN(c2ccccc2)C(=O)/C1=C/c1coc2ccc(Cl)cc2c1=O | 27 | 18 µM | – | – | –
O=C1C2Nc3ccc(Br)cc3C2N=CN1CCC1=CCCCC1 (centres undefined) | 100 | inactive | – | – | –
O=C(Nc1cccc(Cl)c1)Nc1nnc(-c2ccc3c(c2)OCO3)s1 | 85 | – | – | Active | –
O=C(Nc1nc2ccccc2c(=O)s1)c1ccc(Cl)cc1 | – | inactive | – | – | 2
Cc1ccc(S(=O)(=O)NC2=NC(=O)/C(=C\c3ccccc3)S2)cc1 | 82 | 15 µM | – | – | –
CC(=O)c1ccc(Nc2nnc(-c3ccncc3)s2)cc1 | 100 | – | Active | – | –
Cc1ccc2c(c1)N/C(=C\C(=O)c1ccc(Cl)cc1)C(=O)O2 | 100 | 22 µM | – | – | –
Cc1ccc(/C=C2\C(=O)NC(=O)N(c3ccc(Cl)cc3)C2=O)s1 | 6 | 5 µM | – | – | –
Nc1c(C(=O)Nc2cccc(F)c2)sc2nc(-c3ccc(F)cc3)ccc12 | 100 | – | – | Active | –
O=C(NCCc1ccccc1)c1cc2cccc([N+](=O)[O-])c2[nH]1 | – | 15 µM | – | – | 1
COc1ccc2c(c1)C1N=CN(CCc3c[nH]c4ccccc34)C(=O)C1N2 (centres undefined) | 89 | – | – | Active | –
Nc1c(C(=O)Nc2cccc(Cl)c2)sc2nc(-c3cccs3)ccc12 | 100 | – | – | Active | –
CCCc1nnc(NC(=O)c2cc([N+](=O)[O-])cc([N+](=O)[O-])c2)s1 | 100 | inactive | – | – | –
O=[N+]([O-])c1cc(-c2nc(-c3ccccn3)no2)cs1 | – | inactive | – | – | 2
CCOc1ccc2c(c1)C1N=CN(Cc3ccccc3)C(=O)C1N2 (centres undefined) | 89 | inactive | – | – | –
Cc1ccc(NC(=O)c2sc3nc4c(cc3c2N)C(=O)CCC4)cc1Cl | 100 | inactive | – | – | –

Compound | inhibition [1] [%] | GC50 [2] | Calcium release inhibition activity at 25 uM [3] | Decrease in calcium release (active/inactive call) [4] | IC50 [5] [µM]
COc1ccc(-c2nnc(NC(=O)c3cccs3)s2)cc1 | 100 | inactive | – | – | –
COc1ccc2[nH]c(C(=O)Nc3nc4ccccc4s3)cc2c1 | – | inactive | – | – | 5
N#Cc1ccc(/C=C2/N=C(c3ccccc3)OC2=O)cc1 | – | inactive | – | – | 2
O=C(Nc1ccc2oc(=O)ccc2c1)c1ccc(-c2cccc(Cl)c2)o1 | 100 | – | Active | – | –
O=c1/c(=C/c2ccncc2)sc2n1CN(c1ccc(Cl)cc1)CN=2 | 100 | 15 µM | – | – | –
CCCOc1ccc(-c2nnc(NC(=O)c3cccs3)s2)cc1 | 67 | inactive | – | – | –
COc1ccc(-c2cc3nnc(-c4ccccc4)nc3s2)cc1 | – | inactive | – | – | 4
O=C(Nc1ccccc1)Nc1nnc(-c2cccs2)s1 | 100 | inactive | – | – | –
Cc1ccc(NC(=O)c2sc3nc4c(cc3c2N)C(=O)CCC4)cc1 | 100 | inactive | – | – | –
O=C1OC(c2ccc([N+](=O)[O-])cc2)=N/C1=C/c1cccs1 | – | – | – | Active | 12
COc1ccc(S(=O)(=O)n2ccc(-c3ccc4c(c3)CCC(C)(C)O4)n2)cc1 | – | 30 µM | – | – | 3
Clc1cccc(-c2nc(-c3ccc(-c4ccon4)s3)no2)c1 | – | inactive | – | – | 1
O=C(Nc1ccc(Cl)cc1)c1cc2cccc([N+](=O)[O-])c2[nH]1 | – | inactive | – | – | 1
O=C(NC(=O)c1ccccc1Cl)Nc1ccc2c(c1)S(=O)(=O)C=C2 | – | inactive | – | – | 9.5
O=C(Nc1ccc(S(=O)(=O)Nc2nccs2)cc1)c1cccs1 | 82 | inactive | – | – | –
O=C1C2Nc3ccc(Br)cc3C2N=CN1CCc1ccc(F)cc1 (centres undefined) | 100 | inactive | – | – | –
COc1ccc(Cl)cc1C(=O)Nc1nc2ccc([N+](=O)[O-])cc2s1 | 100 | – | Active | – | –
Nc1c(C(=O)Nc2cccc(Cl)c2)sc2nc3c(cc12)C(=O)CCC3 | 100 | inactive | – | – | –
